In ChEMBL document CHEMBL2203081 (Bioorg Med Chem Lett, 2012):

Legend:
[1] = target: Serine/threonine-protein kinase PLK2 (Homo sapiens) (UniProt Q9NYY3); assay: Inhibition of PLK2 assessed as residual activity at 10 uM relative to control
[2] = target: T1, Ephrin type-B receptor 3 (Homo sapiens) (UniProt P54753); assay: Inhibition of EPH-B3 assessed as residual activity at 1 uM
T1 sequence (whole entry): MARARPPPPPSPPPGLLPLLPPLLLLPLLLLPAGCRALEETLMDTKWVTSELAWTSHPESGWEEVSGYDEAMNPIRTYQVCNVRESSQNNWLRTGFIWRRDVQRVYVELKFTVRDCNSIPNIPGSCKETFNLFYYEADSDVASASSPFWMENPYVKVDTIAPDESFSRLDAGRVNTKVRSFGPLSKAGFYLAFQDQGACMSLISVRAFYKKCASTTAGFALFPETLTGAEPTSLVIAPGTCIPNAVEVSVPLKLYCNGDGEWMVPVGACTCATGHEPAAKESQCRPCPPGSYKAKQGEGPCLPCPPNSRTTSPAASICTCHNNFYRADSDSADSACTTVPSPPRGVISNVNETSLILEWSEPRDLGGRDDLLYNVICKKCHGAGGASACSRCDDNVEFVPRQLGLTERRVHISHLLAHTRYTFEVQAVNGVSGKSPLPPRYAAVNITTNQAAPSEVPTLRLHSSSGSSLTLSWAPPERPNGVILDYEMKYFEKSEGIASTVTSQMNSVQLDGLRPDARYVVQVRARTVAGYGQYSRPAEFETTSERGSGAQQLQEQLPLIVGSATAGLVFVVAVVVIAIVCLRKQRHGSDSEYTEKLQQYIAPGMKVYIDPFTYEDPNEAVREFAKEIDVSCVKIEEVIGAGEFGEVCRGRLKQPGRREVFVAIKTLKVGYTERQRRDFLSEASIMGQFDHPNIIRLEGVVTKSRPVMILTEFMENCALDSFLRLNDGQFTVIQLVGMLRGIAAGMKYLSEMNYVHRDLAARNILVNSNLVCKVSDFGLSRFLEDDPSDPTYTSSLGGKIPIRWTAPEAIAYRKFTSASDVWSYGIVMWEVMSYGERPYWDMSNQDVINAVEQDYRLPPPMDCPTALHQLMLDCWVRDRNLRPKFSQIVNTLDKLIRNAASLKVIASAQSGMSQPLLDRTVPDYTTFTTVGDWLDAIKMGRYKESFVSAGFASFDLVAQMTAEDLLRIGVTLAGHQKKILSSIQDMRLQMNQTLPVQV
Method in brief: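 Standard radioactivity-based enzymatic kinase assays on a 131-kinase panel run by the Dundee profiling service; residual kinase activity recorded.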

[3] = Inhibition of FLT3 ITD mutant assessed as residual activity at 10 uM relative to control
[4] = target: Glycogen synthase kinase-3 beta (Homo sapiens) (UniProt P49841); assay: Inhibition of GSK3b assessed as residual activity at 1 uM
Method in brief: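 Radioactivity-based enzymatic activity assay of the named kinase, run as part of a 131-kinase specificity panel at the National Centre for Protein Kinase Profiling (Dundee). Residual activity was read at the stated single inhibitor concentration.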

[5] = target: T2, Mitogen-activated protein kinase kinase kinase 7 (Homo sapiens) (UniProt O43318); assay: Inhibition of TAK1 assessed as residual activity at 10 uM relative to control
T2 sequence (whole entry): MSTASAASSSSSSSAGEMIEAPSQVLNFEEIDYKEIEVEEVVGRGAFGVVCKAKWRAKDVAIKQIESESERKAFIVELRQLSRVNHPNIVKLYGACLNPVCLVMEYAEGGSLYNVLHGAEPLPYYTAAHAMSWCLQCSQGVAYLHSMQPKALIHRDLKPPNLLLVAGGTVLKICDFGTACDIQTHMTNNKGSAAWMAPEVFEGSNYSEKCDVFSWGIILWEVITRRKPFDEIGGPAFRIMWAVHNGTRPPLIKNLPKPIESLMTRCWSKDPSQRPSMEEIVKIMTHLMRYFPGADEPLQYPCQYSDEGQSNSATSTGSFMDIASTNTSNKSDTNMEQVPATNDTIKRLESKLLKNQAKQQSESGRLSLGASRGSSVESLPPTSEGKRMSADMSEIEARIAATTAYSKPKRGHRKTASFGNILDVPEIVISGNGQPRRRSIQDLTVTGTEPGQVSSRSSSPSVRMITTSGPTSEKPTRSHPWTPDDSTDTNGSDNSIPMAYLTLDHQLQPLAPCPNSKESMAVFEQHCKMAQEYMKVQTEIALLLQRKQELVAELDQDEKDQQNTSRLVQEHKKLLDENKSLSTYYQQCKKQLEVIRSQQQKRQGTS

[6] = target: Casein kinase II subunit alpha' (Homo sapiens) (UniProt P19784); assay: Inhibition of CSNK2A2 assessed as residual activity at 10 uM relative to control
Method in brief: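 Competition kinase-binding assay (KINOMEscan) across a non-redundant panel of 329 kinases beyond the radiometric panel; residual binding expressed relative to control.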

[7] = target: Serine/threonine-protein kinase pim-1 (Homo sapiens) (UniProt P11309); assay: Inhibition of PIM1 assessed as residual activity at 1 uM
[8] = target: Inhibitor of nuclear factor kappa-B kinase subunit epsilon (Homo sapiens) (UniProt Q14164); assay: Inhibition of IKKe assessed as residual activity at 10 uM
[9] = target: Serine/threonine-protein kinase SIK1 (Homo sapiens) (UniProt P57059); assay: Inhibition of SIK assessed as residual activity at 10 uM relative to control
[10] = target: Serine/threonine-protein kinase SIK2 (Homo sapiens) (UniProt Q9H0K1); assay: Inhibition of SIK2 assessed as residual activity at 10 uM relative to control
[11] = target: Ephrin type-B receptor 4 (Homo sapiens) (UniProt P54760); assay: Inhibition of EPH-B4 assessed as residual activity at 10 uM
Method in brief: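 Radioactivity-based enzymatic assay against a panel of 131 kinases (Dundee profiling). Activity remaining was measured with compound present at the stated concentration.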

[12] = target: Mitogen-activated protein kinase kinase kinase 9 (Homo sapiens) (UniProt P80192); assay: Inhibition of MLK1 assessed as residual activity at 10 uM relative to control
[13] = target: Cyclin-dependent kinase 11B (Homo sapiens) (UniProt P21127); assay: Inhibition of CDC2L1 assessed as residual activity at 10 uM relative to control
[14] = target: Protein kinase C eta type (Homo sapiens) (UniProt P24723); assay: Inhibition of PRKCH assessed as residual activity at 10 uM relative to control
[15] = target: Phosphatidylinositol 4-phosphate 3-kinase C2 domain-containing subunit beta (Homo sapiens) (UniProt O00750); assay: Inhibition of PIK3C2B assessed as residual activity at 10 uM relative to control
[16] = target: Serine/threonine-protein kinase PAK 5 (Homo sapiens) (UniProt Q9P286); assay: Inhibition of PAK7 assessed as residual activity at 10 uM relative to control
[17] = target: Serine/threonine-protein kinase 36 (Homo sapiens) (UniProt Q9NRP7); assay: Inhibition of STK36 assessed as residual activity at 10 uM relative to control
[18] = target: Cyclin-dependent kinase 14 (Homo sapiens) (UniProt O94921); assay: Inhibition of PFTK1 assessed as residual activity at 10 uM relative to control

Sequence of Serine/threonine-protein kinase SIK2 (Homo sapiens) (Q9H0K1 whole entry, looked up): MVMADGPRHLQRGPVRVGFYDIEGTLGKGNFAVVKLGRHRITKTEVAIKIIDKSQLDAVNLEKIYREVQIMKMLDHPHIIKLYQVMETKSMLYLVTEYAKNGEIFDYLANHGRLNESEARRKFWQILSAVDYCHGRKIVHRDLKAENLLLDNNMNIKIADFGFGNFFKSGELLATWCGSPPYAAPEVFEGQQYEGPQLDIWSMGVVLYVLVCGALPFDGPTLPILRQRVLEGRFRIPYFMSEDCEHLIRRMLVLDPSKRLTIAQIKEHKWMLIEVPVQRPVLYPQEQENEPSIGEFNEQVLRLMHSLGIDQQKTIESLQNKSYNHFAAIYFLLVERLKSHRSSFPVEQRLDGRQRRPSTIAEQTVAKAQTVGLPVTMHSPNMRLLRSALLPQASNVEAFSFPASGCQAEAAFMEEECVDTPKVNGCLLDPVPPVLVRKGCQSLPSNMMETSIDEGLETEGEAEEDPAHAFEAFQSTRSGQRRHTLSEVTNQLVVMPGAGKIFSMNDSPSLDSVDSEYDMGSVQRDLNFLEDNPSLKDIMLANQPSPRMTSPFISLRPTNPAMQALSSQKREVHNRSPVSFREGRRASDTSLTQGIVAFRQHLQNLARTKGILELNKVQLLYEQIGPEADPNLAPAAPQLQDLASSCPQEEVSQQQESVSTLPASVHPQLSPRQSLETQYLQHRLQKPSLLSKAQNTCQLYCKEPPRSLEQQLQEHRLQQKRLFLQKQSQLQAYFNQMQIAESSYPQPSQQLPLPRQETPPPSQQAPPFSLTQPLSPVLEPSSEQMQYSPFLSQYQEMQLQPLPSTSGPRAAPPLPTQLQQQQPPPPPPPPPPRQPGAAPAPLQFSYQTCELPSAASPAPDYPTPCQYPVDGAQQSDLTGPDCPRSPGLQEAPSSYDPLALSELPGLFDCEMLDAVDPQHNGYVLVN
Sequence of Phosphatidylinositol 4-phosphate 3-kinase C2 domain-containing subunit beta (Homo sapiens) (O00750 whole entry, the tested form may be a part): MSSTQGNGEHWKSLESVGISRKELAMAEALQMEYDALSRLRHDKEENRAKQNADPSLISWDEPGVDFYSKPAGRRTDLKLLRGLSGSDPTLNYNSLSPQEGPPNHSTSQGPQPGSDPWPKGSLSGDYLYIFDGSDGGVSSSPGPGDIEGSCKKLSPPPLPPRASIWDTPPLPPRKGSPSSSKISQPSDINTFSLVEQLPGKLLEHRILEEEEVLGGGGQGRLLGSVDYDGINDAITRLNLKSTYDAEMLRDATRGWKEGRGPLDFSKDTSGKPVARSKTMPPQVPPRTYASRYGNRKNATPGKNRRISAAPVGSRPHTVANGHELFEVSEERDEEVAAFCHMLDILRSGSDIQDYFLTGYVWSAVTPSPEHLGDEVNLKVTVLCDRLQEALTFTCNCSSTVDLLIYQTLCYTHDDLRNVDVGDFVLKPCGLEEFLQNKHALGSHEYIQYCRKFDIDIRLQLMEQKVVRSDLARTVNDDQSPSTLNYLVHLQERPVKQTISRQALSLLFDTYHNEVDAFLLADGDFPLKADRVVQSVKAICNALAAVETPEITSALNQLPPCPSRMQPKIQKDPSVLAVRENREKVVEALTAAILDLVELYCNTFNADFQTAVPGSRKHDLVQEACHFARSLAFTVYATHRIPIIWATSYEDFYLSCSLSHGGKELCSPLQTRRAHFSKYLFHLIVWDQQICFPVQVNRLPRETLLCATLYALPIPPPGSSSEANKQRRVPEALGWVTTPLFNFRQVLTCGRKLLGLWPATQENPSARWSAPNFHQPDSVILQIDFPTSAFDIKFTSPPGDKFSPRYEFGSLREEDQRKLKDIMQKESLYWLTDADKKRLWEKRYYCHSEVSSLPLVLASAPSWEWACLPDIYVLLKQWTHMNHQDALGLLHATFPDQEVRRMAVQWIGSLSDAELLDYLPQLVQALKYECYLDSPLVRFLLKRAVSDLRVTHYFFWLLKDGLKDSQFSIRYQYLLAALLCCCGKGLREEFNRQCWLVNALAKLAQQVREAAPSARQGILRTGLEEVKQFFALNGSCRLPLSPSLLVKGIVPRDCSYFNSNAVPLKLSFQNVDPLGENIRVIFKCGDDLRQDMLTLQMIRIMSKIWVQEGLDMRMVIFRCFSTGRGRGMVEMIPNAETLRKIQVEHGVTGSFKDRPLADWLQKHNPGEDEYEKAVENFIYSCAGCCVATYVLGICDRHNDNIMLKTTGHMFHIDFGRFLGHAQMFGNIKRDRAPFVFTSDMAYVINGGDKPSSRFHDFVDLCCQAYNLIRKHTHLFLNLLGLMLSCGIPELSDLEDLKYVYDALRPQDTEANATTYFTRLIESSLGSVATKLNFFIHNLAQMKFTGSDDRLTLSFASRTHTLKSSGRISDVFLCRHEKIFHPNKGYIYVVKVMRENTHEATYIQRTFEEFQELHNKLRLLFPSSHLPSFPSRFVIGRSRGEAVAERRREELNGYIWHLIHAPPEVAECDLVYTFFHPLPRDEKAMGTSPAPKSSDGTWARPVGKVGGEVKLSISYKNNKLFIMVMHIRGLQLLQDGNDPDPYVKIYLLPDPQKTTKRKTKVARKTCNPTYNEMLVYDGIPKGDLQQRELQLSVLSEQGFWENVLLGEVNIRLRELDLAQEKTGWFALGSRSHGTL
Sequence of Mitogen-activated protein kinase kinase kinase 9 (Homo sapiens) (P80192 whole entry, looked up): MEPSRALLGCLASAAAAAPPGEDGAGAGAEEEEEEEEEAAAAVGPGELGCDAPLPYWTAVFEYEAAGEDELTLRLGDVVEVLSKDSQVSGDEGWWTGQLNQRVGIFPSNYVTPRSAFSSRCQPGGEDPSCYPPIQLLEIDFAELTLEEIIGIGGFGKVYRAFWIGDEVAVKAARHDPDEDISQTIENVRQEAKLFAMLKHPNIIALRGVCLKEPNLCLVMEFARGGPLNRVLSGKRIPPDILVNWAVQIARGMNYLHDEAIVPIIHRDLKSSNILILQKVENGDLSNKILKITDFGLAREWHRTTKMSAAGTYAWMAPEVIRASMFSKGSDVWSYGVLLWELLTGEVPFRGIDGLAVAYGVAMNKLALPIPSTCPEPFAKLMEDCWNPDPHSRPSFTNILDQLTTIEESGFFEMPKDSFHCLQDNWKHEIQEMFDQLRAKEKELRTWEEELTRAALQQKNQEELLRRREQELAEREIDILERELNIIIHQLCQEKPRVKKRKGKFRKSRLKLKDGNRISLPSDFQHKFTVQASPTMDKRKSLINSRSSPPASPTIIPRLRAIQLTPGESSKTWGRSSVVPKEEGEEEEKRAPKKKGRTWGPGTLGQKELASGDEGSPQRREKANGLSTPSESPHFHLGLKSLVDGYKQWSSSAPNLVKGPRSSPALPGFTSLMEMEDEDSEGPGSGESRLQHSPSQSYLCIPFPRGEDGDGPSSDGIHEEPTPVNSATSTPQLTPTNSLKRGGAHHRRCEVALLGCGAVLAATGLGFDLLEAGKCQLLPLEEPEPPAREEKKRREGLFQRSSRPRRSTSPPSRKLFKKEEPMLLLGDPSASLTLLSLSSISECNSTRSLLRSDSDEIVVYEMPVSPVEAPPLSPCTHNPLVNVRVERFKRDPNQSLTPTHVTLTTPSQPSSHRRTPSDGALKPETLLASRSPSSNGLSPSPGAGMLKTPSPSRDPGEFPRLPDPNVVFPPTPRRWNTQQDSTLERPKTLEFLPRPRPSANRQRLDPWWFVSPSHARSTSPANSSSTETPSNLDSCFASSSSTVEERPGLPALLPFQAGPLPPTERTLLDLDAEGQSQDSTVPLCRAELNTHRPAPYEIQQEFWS
Sequence of Casein kinase II subunit alpha' (Homo sapiens) (P19784 whole entry, looked up): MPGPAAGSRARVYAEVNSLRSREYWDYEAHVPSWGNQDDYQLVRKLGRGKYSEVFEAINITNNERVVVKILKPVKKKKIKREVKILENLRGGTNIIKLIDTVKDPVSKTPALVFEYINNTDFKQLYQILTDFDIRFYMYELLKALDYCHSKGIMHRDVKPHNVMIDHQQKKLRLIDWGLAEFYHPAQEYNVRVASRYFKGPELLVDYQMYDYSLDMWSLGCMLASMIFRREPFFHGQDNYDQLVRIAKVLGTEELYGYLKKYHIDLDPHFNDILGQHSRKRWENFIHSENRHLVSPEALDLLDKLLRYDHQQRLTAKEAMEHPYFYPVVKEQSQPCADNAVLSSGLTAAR
Sequence of Serine/threonine-protein kinase PLK2 (Homo sapiens) (Q9NYY3 whole entry, looked up): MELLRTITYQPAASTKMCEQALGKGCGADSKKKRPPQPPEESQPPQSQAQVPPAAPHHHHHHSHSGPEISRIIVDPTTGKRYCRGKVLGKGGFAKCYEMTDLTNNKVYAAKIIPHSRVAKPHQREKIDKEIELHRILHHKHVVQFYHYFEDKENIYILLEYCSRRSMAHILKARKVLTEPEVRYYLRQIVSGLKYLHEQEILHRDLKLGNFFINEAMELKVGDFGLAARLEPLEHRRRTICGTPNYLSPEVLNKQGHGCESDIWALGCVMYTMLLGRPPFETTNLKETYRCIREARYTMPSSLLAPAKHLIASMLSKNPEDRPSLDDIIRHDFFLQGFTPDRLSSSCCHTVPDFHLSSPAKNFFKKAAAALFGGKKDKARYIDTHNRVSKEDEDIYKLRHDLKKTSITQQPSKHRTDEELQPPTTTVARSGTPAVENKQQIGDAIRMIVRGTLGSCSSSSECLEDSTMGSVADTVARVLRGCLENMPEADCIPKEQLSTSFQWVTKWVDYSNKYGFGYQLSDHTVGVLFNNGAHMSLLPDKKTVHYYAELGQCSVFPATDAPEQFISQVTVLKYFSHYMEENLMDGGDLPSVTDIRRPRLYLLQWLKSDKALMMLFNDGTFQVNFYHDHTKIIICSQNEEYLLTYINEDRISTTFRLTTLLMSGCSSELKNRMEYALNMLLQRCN
Sequence of Serine/threonine-protein kinase pim-1 (Homo sapiens) (P11309 whole entry, looked up): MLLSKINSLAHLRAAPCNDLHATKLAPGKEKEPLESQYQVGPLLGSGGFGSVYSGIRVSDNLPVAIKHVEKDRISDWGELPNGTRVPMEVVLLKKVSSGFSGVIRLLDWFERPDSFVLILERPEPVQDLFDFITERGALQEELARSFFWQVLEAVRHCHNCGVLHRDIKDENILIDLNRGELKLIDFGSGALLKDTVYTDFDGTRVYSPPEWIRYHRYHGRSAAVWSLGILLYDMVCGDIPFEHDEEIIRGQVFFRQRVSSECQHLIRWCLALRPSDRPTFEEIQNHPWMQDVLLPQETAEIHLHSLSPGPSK

O=C(Nc1cccnc1)c1cc(-c2ccnc(F)c2)ccc1OCc1ccccc1
Activity [1]: 69%
Activity [2]: 121%
Activity [3]: 16%
Activity [4]: 119%
Activity [5]: 59%
Activity [6]: 70%
Activity [7]: 102%
Activity [8]: 102%
Activity [9]: 46%
Activity [10]: 26%
Activity [11]: 108%
Activity [12]: 74%
Activity [13]: 67%
Activity [14]: 59%
Activity [15]: 42%
Activity [16]: 69%
Activity [17]: 63%
Activity [18]: 80%
